One may read the IC50 as the concentration that inhibits the measured activity by half.

Each structure is given as a SMILES string. Calls of active or inactive are those of the source. The rule behind the calls is not given here.

In data set [1] the test system is A549. As to the kind of experiment: Antiproliferative activity against human A549 cells assessed as cell growth inhibition measured after 48 hrs by MTT assay. The format is functional, cell-based. The note with it: A549, 48 h. The method, boiled down: (§1)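 Cancer cell lines exposed to compounds for 48 h; viability read by MTT assay. IC50 reported as mean ± SD from at least three independent experiments.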
For orientation: Tetrazolium assays rely on reduction of a dye to a coloured formazan, in cell work by metabolically active cells.

The test system of another data set is HepG2. As to the kind of experiment: Antiproliferative activity against human HepG2 cells assessed as cell growth inhibition measured after 48 hrs by MTT assay. The format is functional, cell-based. The note with it: HepG2, 48 h. In short, it runs like this:
as §1

For data set [2], the system named is A549. As to the kind of experiment: Cell cycle arrest in human A549 cells assessed as appearance of hypodiploid DNA content at sub G1 phase at 1 to 10 nM after 48 hrs by RNase/propidium iodide staining based flow cytometry analysis. The format is functional. For orientation: Flow cytometry measures light scatter and fluorescence of single cells or particles in a stream.

Data set [3] has as its system A549. As to the kind of experiment: Induction of apoptosis in human A549 cells assessed as late apoptotic cells at 5 nM after 24 hrs by annexin V-FITC/propidium iodide staining based flow cytometry (reference value: 0.02 %). The format is functional. In short, it runs like this:
(§2)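 A549 cells treated at 1, 5 or 10 nM for 24 or 48 h, then analysed by flow cytometry. Quadrants: upper left necrotic, upper right late apoptotic, bottom left live, bottom right early apoptotic. Three experiments; representative results shown.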

Data set [4] has as its system A549. As to the kind of experiment: Induction of apoptosis in human A549 cells assessed as live cells at 10 nM after 24 hrs by annexin V-FITC/propidium iodide staining based flow cytometry (reference value: 99.75 %). It is filed as functional. In short, it runs like this:
as §2

In data set [5] the test system is A549. As to the kind of experiment: Induction of apoptosis in human A549 cells assessed as early apoptotic cells at 10 nM after 24 hrs by annexin V-FITC/propidium iodide staining based flow cytometry (reference value: 0.19 %). The format is functional. The method, boiled down: as §2
Data set [6] deals with A549. The data set can be described thus: Induction of apoptosis in human A549 cells assessed as early apoptotic cells at 5 nM after 48 hrs by annexin V-FITC/propidium iodide staining based flow cytometry (reference value: 0.19 %). It is filed as functional. The method, boiled down: as §2
The subject of data set [7] is A549. As to the kind of experiment: Induction of apoptosis in human A549 cells assessed as live cells at 10 nM after 48 hrs by annexin V-FITC/propidium iodide staining based flow cytometry (reference value: 99.75 %). It is filed as functional. The method, boiled down:
as §2

In data set [8] the test system is A549. The data set can be described thus: Induction of apoptosis in human A549 cells assessed as early apoptotic cells at 10 nM after 48 hrs by annexin V-FITC/propidium iodide staining based flow cytometry (reference value: 0.19 %). It is filed as functional. In short, it runs like this: as §2
Data set [9] concerns A549. As to the kind of experiment: Induction of apoptosis in human A549 cells assessed as late apoptotic cells at 10 nM after 48 hrs by annexin V-FITC/propidium iodide staining based flow cytometry (reference value: 0.02 %). The format is functional. In short, it runs like this: as §2
A short description of data set [10]: Metabolic stability in Sprague-Dawley rat liver microsomes assessed as parent compound remaining after 90 mins in presence of NADPH by HPLC-UV-MS analysis. It is filed as ADME, Microsome. The note with it: read-out: Stability. In short, it runs like this: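 Compound incubated with rat liver microsomes in buffer containing an NADPH regenerating system. Percentage of parent remaining was determined at time points up to 180 min, and half-life was derived.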
On the technique in general: Microsomes from liver hold many membrane-bound enzymes, among them those of drug oxidation.

As for `COc1ccc2c(c1O)NC(=O)CN=C2c1cc(OC)c(OC)c([Se]C)c1`, the IC50 in the data set with A549 [1] turned out to be 5.82 nM; in the data set on HepG2, 12.6 nM. Besides, the outcome in the data set with A549 [2] was Active. Besides, the Activity is reported as 0.32% in the data set with A549 [3]; 76.72% with A549 [4]; 23.06% in the data set on A549 [5]; 28.68% in the data set on A549 [6]; 11.84% in the data set on A549 [7]; 65.4% in the data set on A549 [8]. In addition, the Activity with A549 [9] is given as 19.15%. Besides, the remaining at 1.5 h in data set [10] was determined as 75.9%.

(Values after ChEMBL document CHEMBL4359917, “Design, synthesis, and biological evaluation of novel benzodiazepine derivatives as anticancer agents through inhibition of tubulin polymerization in vitro and in vivo” (Eur J Med Chem, 2019).)
